Test results as given in ChEMBL document CHEMBL1141657, “Synthesis, structure elucidation and identification of antitumoural properties of novel fused 1,2,4-triazine aryl derivatives” (Eur J Med Chem, 2008).

Columns and labels:
[1] = Growth inhibition of HSF cells assessed as BrdU incorporation at 34.9 uM after 72 hrs by spectrophotometry; assay type: cell-based; details: human, read-out: GI
How it was run: (§1)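 Cells were seeded at 10⁴ cells/mL and preincubated. Compounds were dissolved in DMSO and added at two fixed concentrations, then incubated for 72 h. End-point was BrdU labelling with ELISA detection, read spectrophotometrically. Result is % growth inhibition versus untreated controls. Triplicates.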

[2] = system: Vero; experiment: Growth inhibition of african green monkey Vero cells assessed as BrdU incorporation at 34.9 uM after 72 hrs by spectrophotometry; assay type: cell-based; details: chlorocebus sabaeus; how it was run: as §1
[3] = Growth inhibition of human LS180 cells assessed as BrdU incorporation at 34.9 uM after 72 hrs by spectrophotometry; assay type: functional; details: LS180, 72 h, read-out: GI; how it was run: as §1
[4] = system: SiHa; experiment: Growth inhibition of human SiHa cells assessed as BrdU incorporation at 34.9 uM after 72 hrs by spectrophotometry; assay type: functional; details: read-out: GI; how it was run: as §1
[5] = system: T47D; experiment: Growth inhibition of human T47D cells assessed as BrdU incorporation at 34.9 uM after 72 hrs by spectrophotometry; assay type: functional; details: read-out: GI
How it was run: (§2)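 Each cell line was seeded at 10⁴ cells per mL and preincubated. Test agents were dissolved in DMSO, added at two examined concentrations (10 and 50 per mL by mass), and incubated for 72 h. The end-point was BrdU labeling and detection kit III read on an ELISA reader. Percent growth inhibition was calculated against untreated controls, in triplicate.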

[6] = Growth inhibition of HSF cells assessed as BrdU incorporation at 174.6 uM after 72 hrs by spectrophotometry; assay type: cell-based; details: human; how it was run: as §1
[7] = Growth inhibition of african green monkey Vero cells assessed as BrdU incorporation at 174.6 uM after 72 hrs by spectrophotometry; assay type: cell-based; details: chlorocebus sabaeus, read-out: GI; how it was run: as §1
[8] = Growth inhibition of human LS180 cells assessed as BrdU incorporation at 174.6 uM after 72 hrs by spectrophotometry; assay type: functional; details: LS180, 72 h, read-out: GI; how it was run: as §1
[9] = system: SiHa; experiment: Growth inhibition of human SiHa cells assessed as BrdU incorporation at 174.6 uM after 72 hrs by spectrophotometry; assay type: functional; details: read-out: GI; how it was run: as §1
[10] = system: T47D; experiment: Growth inhibition of human T47D cells assessed as BrdU incorporation at 174.6 uM after 72 hrs by spectrophotometry; assay type: functional; details: read-out: GI; how it was run: as §2
[11] = Cytotoxicity against HSF cells assessed as cell viability at 1 uM after 24 hrs by MTT assay relative to control; assay type: cell-based; details: human, read-out: Activity
How it was run: (§3)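 Normal human skin fibroblasts (HSF, primary line) were exposed to DMSO-dissolved compound for 24 h. Viability was read by MTT tetrazolium reduction and expressed against untreated control set at 100%.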

[12] = Cytotoxicity against HSF cells assessed as cell viability at 50 uM after 24 hrs by MTT assay relative to control; assay type: cell-based; details: human, read-out: Activity; how it was run: as §3
[13] = Cytotoxicity against HSF cells assessed as cell viability at 100 uM after 24 hrs by MTT assay relative to control; assay type: cell-based; details: human, read-out: Activity; how it was run: as §3
[14] = system: Jurkat; experiment: Cytotoxicity against human Jurkat cells assessed as cell viability at 1 uM after 24 hrs by MTT assay relative to control; assay type: functional; details: read-out: Activity
How it was run: (§4)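 Jurkat T-cell leukaemia line grown in RPMI 1640 with 10% FBS, 2 mM L-glutamine and gentamycin at 37 °C, 5% CO2, kept in log phase. Compounds were dissolved in DMSO and applied for 24 h. Cells were washed in HEPES-buffered medium (pH 7.4) and given MTT at 0.5 mg/mL for 45 min at 37 °C. Formazan was dissolved in DMSO and read at 570 nm. Viability is % of control, from three independent measurements.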

[15] = system: Jurkat; experiment: Cytotoxicity against human Jurkat cells assessed as cell viability at 50 uM after 24 hrs by MTT assay relative to control; assay type: functional; details: read-out: Activity; how it was run: as §4
[16] = system: Jurkat; experiment: Cytotoxicity against human Jurkat cells assessed as cell viability at 100 uM after 24 hrs by MTT assay relative to control; assay type: functional; details: read-out: Activity; how it was run: as §4
[17] = Growth inhibition of HSF cells assessed as BrdU incorporation at 31.2 uM after 72 hrs by spectrophotometry; assay type: cell-based; details: human, read-out: GI
[18] = system: Vero; experiment: Growth inhibition of african green monkey Vero cells assessed as BrdU incorporation at 31.2 uM after 72 hrs by spectrophotometry; assay type: cell-based; details: chlorocebus sabaeus
[19] = Growth inhibition of human LS180 cells assessed as BrdU incorporation at 31.2 uM after 72 hrs by spectrophotometry; assay type: functional; details: LS180, 72 h, read-out: GI
[20] = system: SiHa; experiment: Growth inhibition of human SiHa cells assessed as BrdU incorporation at 31.2 uM after 72 hrs by spectrophotometry; assay type: functional; details: read-out: GI
[21] = system: T47D; experiment: Growth inhibition of human T47D cells assessed as BrdU incorporation at 31.2 uM after 72 hrs by spectrophotometry; assay type: functional; details: read-out: GI
[22] = Growth inhibition of HSF cells assessed as BrdU incorporation at 155.9 uM after 72 hrs by spectrophotometry; assay type: cell-based; details: human, read-out: GI
[23] = Growth inhibition of african green monkey Vero cells assessed as BrdU incorporation at 155.9 uM after 72 hrs by spectrophotometry; assay type: cell-based; details: chlorocebus sabaeus, read-out: GI
[24] = Growth inhibition of human LS180 cells assessed as BrdU incorporation at 155.9 uM after 72 hrs by spectrophotometry; assay type: functional; details: LS180, 72 h, read-out: GI
[25] = system: SiHa; experiment: Growth inhibition of human SiHa cells assessed as BrdU incorporation at 155.9 uM after 72 hrs by spectrophotometry; assay type: functional; details: read-out: GI
[26] = system: T47D; experiment: Growth inhibition of human T47D cells assessed as BrdU incorporation at 155.9 uM after 72 hrs by spectrophotometry; assay type: functional; details: read-out: GI

With `Cc1ccc(N2CCn3c2nnc(C(=O)NN)c3=O)cc1` the inhibition at 72 h, 34.9 µM [1] was 0%, the “growth inhibition (GI)” value [2] was 2% and the inhibition of growth at 34.9 µM [3] was 0%. For the same molecule, the inhibition of growth at 34.9 µM [4] was 11%, the inhibition of growth at 34.9 µM [5] was 5% and the “growth inhibition (GI)” value [6] was 0%. For the same molecule, the inhibition at 72 h, 174.6 µM [7] was 0%, the inhibition of growth at 174.6 µM [8] was 14% and the inhibition of growth at 174.6 µM [9] was 9%. The inhibition of growth at 174.6 µM [10] was 8%, the viability at 24 h, 1 µM [11] was 109% and the viability at 24 h, 50 µM [12] was 111%. It also gave a viability at 24 h, 100 µM [13] of 95%, a viability at 1 µM [14] of 93% and a viability at 50 µM [15] of 87%. It also gave a viability at 100 µM [16] of 79%.
In the case of `CCOC(=O)c1nnc2n(c1=O)CCN2c1cccc(Cl)c1`, the inhibition at 72 h, 31.2 µM [17] is reported as 16%, the “growth inhibition (GI)” value [18] is reported as 20% and the inhibition of growth at 31.2 µM [19] is reported as 30%. It also gave an inhibition of growth at 31.2 µM [20] of 41%, an inhibition of growth at 31.2 µM [21] of 26% and an inhibition at 72 h, 155.9 µM [22] of 17%. It also gave an inhibition at 72 h, 155.9 µM [23] of 25%, an inhibition of growth at 155.9 µM [24] of 35% and an inhibition of growth at 155.9 µM [25] of 52%. It also gave an inhibition of growth at 155.9 µM [26] of 41%, a viability at 24 h, 1 µM [11] of 104% and a viability at 24 h, 50 µM [12] of 103%. For the same molecule, the viability at 24 h, 100 µM [13] was 98%, the viability at 1 µM [14] was 114% and the viability at 50 µM [15] was 111%. The viability at 100 µM [16] was 107%.
